Among the data in ChEMBL document CHEMBL1671845, “Inhibitors of HCV NS5A: From Iminothiazolidinones to Symmetrical Stilbenes” (ACS Med Chem Lett, 2011) are EC50, CC50 and Stability values, retold here.

The first series relates to Hepatitis C virus. Put plainly: Antiviral activity against HCV1b infected in human HuH7 cells assessed as inhibition of viral replication after 72 hrs by FRET assay. Format: functional, organism-based, Hepacivirus hominis. The following applies: genotype 1b, Huh-7, 72 h. In short, it runs like this: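 Dual-replicon screen pairing an HCV genotype 1b replicon with a bovine viral diarrhea virus replicon, run in high-throughput mode. Results are reported as EC50.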
On to `C[C@H](NC(=O)OCc1ccccc1)C(=O)Nc1ccc(C2S/C(=N\c3cccc(F)c3)N(Cc3ccco3)C2=O)cc1` (stereo partly drawn), for which the EC50 (usually the concentration that produces a half-maximal response) was found to be 580 nM.
On to `O=C(Nc1ccc(C2S/C(=N\c3cccc(F)c3)N(Cc3ccco3)C2=O)cc1)OCc1ccccc1` (stereo not drawn), for which the EC50 was 150000 nM.
Regarding `O=C(COCc1ccccc1)Nc1ccc(C2S/C(=N\c3cccc(F)c3)N(Cc3ccco3)C2=O)cc1` (stereo not drawn), the concentration for a half-maximal effect (EC50) worked out at 61000 nM.
As to `CC(OCc1ccccc1)C(=O)Nc1ccc(C2S/C(=N\c3cccc(F)c3)N(Cc3ccco3)C2=O)cc1` (stereo not drawn), the EC50 stood at 132000 nM.
The same measure, in the same setting: the value for `O=C(CCc1ccccc1)Nc1ccc(C2S/C(=N\c3cccc(F)c3)N(Cc3ccco3)C2=O)cc1` (stereo not drawn) was 75000 nM.
For the compound `COC(=O)CCCC(=O)Nc1ccc(C2S/C(=N\c3cccc(F)c3)N(Cc3ccco3)C2=O)cc1` (stereo not drawn), the half-maximal effective concentration (EC50) turned out to be 150000 nM.
Regarding `C[C@@H](NC(=O)OCc1ccccc1)C(=O)Nc1ccc(C2S/C(=N\c3cccc(F)c3)N(Cc3ccco3)C2=O)cc1` (stereo partly drawn), the EC50 turned out to be 96000 nM.
Same read-out and setting: the figure for `O=C(Nc1ccc(C2S/C(=N\c3cccc(F)c3)N(Cc3ccco3)C2=O)cc1)[C@@H]1CCCN1C(=O)OCc1ccccc1` (stereo partly drawn) is 110 nM.
Same read-out and setting: the figure for `O=C(Nc1ccc(C2S/C(=N\c3cccc(F)c3)N(Cc3ccco3)C2=O)cc1)[C@H]1CCCN1C(=O)OCc1ccccc1` (stereo partly drawn) is 6500 nM; for `O=C(CNC(=O)OCc1ccccc1)Nc1ccc(C2S/C(=N\c3cccc(F)c3)N(Cc3ccco3)C2=O)cc1` (stereo not drawn) it is 5000 nM; for `CC(C)(C)OC[C@H](NC(=O)OCc1ccccc1)C(=O)Nc1ccc(C2S/C(=N\c3cccc(F)c3)N(Cc3ccco3)C2=O)cc1` (stereo partly drawn) it is greater than 50000 nM.
On the same count and under the same terms, the figure for `CC[C@@H](C)[C@H](NC(=O)OCc1ccccc1)C(=O)Nc1ccc(C2S/C(=N\c3cccc(F)c3)N(Cc3ccco3)C2=O)cc1` (stereo partly drawn) is 6000 nM; for `O=C(N[C@@H](CSCc1ccccc1)C(=O)Nc1ccc(C2S/C(=N\c3cccc(F)c3)N(Cc3ccco3)C2=O)cc1)OCc1ccccc1` (stereo partly drawn) it is greater than 50000 nM.
In the case of `O=C(N[C@@H](Cc1ccccc1)C(=O)Nc1ccc(C2S/C(=N\c3cccc(F)c3)N(Cc3ccco3)C2=O)cc1)OCc1ccccc1` (stereo partly drawn), the concentration for a half-maximal effect (EC50) was greater than 50000 nM.
`C[C@H](NC(=O)c1ccccc1)C(=O)Nc1ccc(C2S/C(=N\c3cccc(F)c3)N(Cc3ccco3)C2=O)cc1` (stereo partly drawn): the EC50 was found to be 1900 nM.
Still for that read-out and setting: the value for `O=C(Nc1ccc(C2S/C(=N\c3cccc(F)c3)N(Cc3ccco3)C2=O)cc1)[C@@H]1CCCN1C(=O)c1ccccc1` (stereo partly drawn) was 7900 nM; that for `C[C@H](NC(=O)Cc1ccccc1)C(=O)Nc1ccc(C2S/C(=N\c3cccc(F)c3)N(Cc3ccco3)C2=O)cc1` (stereo partly drawn) was 6 nM.
The same measure, in the same setting: the figure for `O=C(Nc1ccc(C2S/C(=N\c3cccc(F)c3)N(Cc3ccco3)C2=O)cc1)[C@@H]1CCCN1C(=O)Cc1ccccc1` (stereo partly drawn) is 23 nM.
`C[C@H](NC(=O)CCc1ccccc1)C(=O)Nc1ccc(C2S/C(=N\c3cccc(F)c3)N(Cc3ccco3)C2=O)cc1` (stereo partly drawn): the EC50 is 3100 nM.
Still for that read-out and setting: the figure for `O=C(Nc1ccc(C2S/C(=N\c3cccc(F)c3)N(Cc3ccco3)C2=O)cc1)[C@@H]1CCCN1C(=O)CCc1ccccc1` (stereo partly drawn) is 5100 nM; for `C[C@H](NC(=O)OCc1ccccc1)C(=O)Nc1ccc(C2S/C(=N\c3cccc(F)c3)N(CC3CCCO3)C2=O)cc1` (stereo partly drawn) it is 650 nM; for `C[C@H](NC(=O)OCc1ccccc1)C(=O)Nc1ccc(C2S/C(=N\c3cccc(F)c3)N(Cc3cnccn3)C2=O)cc1` (stereo partly drawn) it is 25 nM.
Regarding `O=C(Nc1ccc(C2S/C(=N\c3cccc(F)c3)N(Cc3cnccn3)C2=O)cc1)[C@@H]1CCCN1C(=O)OCc1ccccc1` (stereo partly drawn), the EC50 stood at 38 nM.
Same read-out and setting: the figure for `C[C@H](NC(=O)OCc1ccccc1)C(=O)Nc1ccc(C2S/C(=N\c3cccc(F)c3)N(Cc3ccccn3)C2=O)cc1` (stereo partly drawn) is 35 nM; for `O=C(Nc1ccc(C2S/C(=N\c3cccc(F)c3)N(Cc3ccccn3)C2=O)cc1)[C@@H]1CCCN1C(=O)OCc1ccccc1` (stereo partly drawn) it is 2 nM; for `C[C@H](NC(=O)OCc1ccccc1)C(=O)Nc1ccc(C2S/C(=N\c3cccc(F)c3)N(Cc3cccnc3)C2=O)cc1` (stereo partly drawn) it is 26 nM.
Same read-out and setting: the value for `C[C@H](NC(=O)OCc1ccccc1)C(=O)Nc1ccc(C2S/C(=N\c3cccc(F)c3)N(Cc3ccc(F)c(F)c3F)C2=O)cc1` (stereo partly drawn) was 550 nM; that for `O=C(Nc1ccc(C2S/C(=N\c3cccc(F)c3)N(Cc3ccc(F)c(F)c3F)C2=O)cc1)[C@@H]1CCCN1C(=O)OCc1ccccc1` (stereo partly drawn) was 600 nM.
For `C[C@H](NC(=O)OCc1ccccc1)C(=O)Nc1ccc(C2S/C(=N\c3ccc(C(F)(F)F)cc3)N(Cc3ccco3)C2=O)cc1` (stereo partly drawn), the half-maximal effective concentration (EC50) is 2200 nM.
Still for that read-out and setting: the figure for `O=C(Nc1ccc(C2S/C(=N\c3ccc(C(F)(F)F)cc3)N(Cc3ccco3)C2=O)cc1)[C@@H]1CCCN1C(=O)OCc1ccccc1` (stereo partly drawn) is 980 nM.
Turning to `C[C@H](NC(=O)OCc1ccccc1)C(=O)Nc1ccc(C2S/C(=N\c3ccc(C(F)(F)F)c(F)c3)N(Cc3ccco3)C2=O)cc1` (stereo partly drawn), the EC50 amounted to 2500 nM.
The same measure, in the same setting: the figure for `O=C(Nc1ccc(C2S/C(=N\c3ccc(C(F)(F)F)c(F)c3)N(Cc3ccco3)C2=O)cc1)[C@@H]1CCCN1C(=O)OCc1ccccc1` (stereo partly drawn) is 2200 nM; for `C[C@H](NC(=O)OCc1ccccc1)C(=O)Nc1ccc(C2S/C(=N\c3ccc(Cl)cc3)N(Cc3ccco3)C2=O)cc1` (stereo partly drawn) it is 510 nM; for `O=C(Nc1ccc(C2S/C(=N\c3ccc(Cl)cc3)N(Cc3ccco3)C2=O)cc1)[C@@H]1CCCN1C(=O)OCc1ccccc1` (stereo partly drawn) it is 1170 nM.
Same read-out and setting: the value for `CCc1ccc(/N=C2\SC(c3ccc(NC(=O)[C@H](C)NC(=O)OCc4ccccc4)cc3)C(=O)N2Cc2ccco2)cc1` (stereo partly drawn) was 1500 nM; that for `CCc1ccc(/N=C2\SC(c3ccc(NC(=O)[C@@H]4CCCN4C(=O)OCc4ccccc4)cc3)C(=O)N2Cc2ccco2)cc1` (stereo partly drawn) was 1800 nM; that for `C[C@H](NC(=O)OCc1ccccc1)C(=O)Nc1ccc(C2S/C(=N\c3ccc(C#N)cc3)N(Cc3ccco3)C2=O)cc1` (stereo partly drawn) was 37 nM.
Still for that read-out and setting: the figure for `N#Cc1ccc(/N=C2\SC(c3ccc(NC(=O)[C@@H]4CCCN4C(=O)OCc4ccccc4)cc3)C(=O)N2Cc2ccco2)cc1` (stereo partly drawn) is 86 nM; for `C[C@H](NC(=O)OCc1ccccc1)C(=O)Nc1ccc(C2S/C(=N\c3cccc4c3OCCO4)N(Cc3ccco3)C2=O)cc1` (stereo partly drawn) it is 10 nM.
For the compound `O=C(Nc1ccc(C2S/C(=N\c3cccc4c3OCCO4)N(Cc3ccco3)C2=O)cc1)[C@@H]1CCCN1C(=O)OCc1ccccc1` (stereo partly drawn), the EC50 came out at 9 nM.
For `C[C@H](NC(=O)OCc1ccccc1)C(=O)Nc1ccc(C2S/C(=N\c3cccc4ncccc34)N(Cc3ccco3)C2=O)cc1` (stereo partly drawn), the half-maximal effective concentration (EC50) was found to be 20 nM.
For `O=C(Nc1ccc(C2S/C(=N\c3cccc4ncccc34)N(Cc3ccco3)C2=O)cc1)[C@@H]1CCCN1C(=O)OCc1ccccc1` (stereo partly drawn), the EC50 was determined as 10 nM.
On the same count and under the same terms, the figure for `C[C@H](NC(=O)OCc1ccccc1)C(=O)Nc1ccc(C2S/C(=N\c3ccc(N4CCOCC4)cc3)N(Cc3ccco3)C2=O)cc1` (stereo partly drawn) is 15 nM; for `O=C(Nc1ccc(C2S/C(=N\c3ccc(N4CCOCC4)cc3)N(Cc3ccco3)C2=O)cc1)[C@@H]1CCCN1C(=O)OCc1ccccc1` (stereo partly drawn) it is 20 nM.
Regarding `O=C(Nc1ccc(/C=C/c2ccc(NC(=O)[C@@H]3CCCN3C(=O)Cc3ccccc3)cc2)cc1)[C@@H]1CCCN1C(=O)Cc1ccccc1`, the concentration for a half-maximal effect (EC50) stood at 0.086 nM.
Still for that read-out and setting: the figure for `O=C(Nc1ccc(/C=C/c2ccc(NC(=O)[C@H]3CCCN3C(=O)Cc3ccccc3)cc2)cc1)[C@H]1CCCN1C(=O)Cc1ccccc1` is greater than 10000 nM; for `O=C(Nc1ccc(/C=C/c2ccc(NC(=O)[C@@H]3CCCN3C(=O)OCc3ccccc3)cc2)cc1)[C@@H]1CCCN1C(=O)OCc1ccccc1` it is 10 nM.
In the case of `O=C(Nc1ccc(/C=C/c2ccc(NC(=O)[C@H]3CCCN3C(=O)OCc3ccccc3)cc2)cc1)[C@H]1CCCN1C(=O)OCc1ccccc1`, the concentration giving a half-maximal response (EC50) is greater than 10000 nM.

System in another series: not listed separately
Put plainly: Cytotoxicity against human HuH7 cells.
Conditions: not given
Format: cell-based, Huh-7.
Consider `C[C@H](NC(=O)OCc1ccccc1)C(=O)Nc1ccc(C2S/C(=N\c3cccc(F)c3)N(Cc3ccco3)C2=O)cc1` (stereo partly drawn), for which the cytotoxic concentration (CC50) (usually the concentration giving 50% cytotoxicity) is greater than 100000 nM.

System in another series: not listed separately
Put plainly: Chemical stability of the compound in DMSO assessed as conversion of (2S)-1-(4-(3-(3-fluorophenyl)-1-(furan-2-ylmethyl)-4-hydroxy-5-oxo-2-thioxoimidazolidin- 4-yl)phenylamino)-1-oxopropan-2-ylcarbamate after 18 hrs by HPLC analysis. The series is classed as physicochemical.
Conditions: not given
In the case of `C[C@H](NC(=O)OCc1ccccc1)C(=O)Nc1ccc(C2S/C(=N\c3cccc(F)c3)N(Cc3ccco3)C2=O)cc1` (stereo partly drawn), the Stability entry was “Unstable”.
For `C[C@H](NC(=O)Cc1ccccc1)C(=O)Nc1ccc(C2S/C(=N\c3cccc(F)c3)N(Cc3ccco3)C2=O)cc1` (stereo partly drawn), the Stability entry is reported as “Unstable”.

System in the next series: not listed separately
The series is described as follows: Chemical stability of the compound in DMSO assessed as conversion of (2S)-N-(4-(3-(3-Fluorophenyl)-1-(furan-2-ylmethyl)-4-hydroxy-5-oxo-2- thioxoimidazolidin-4-yl)phenyl)-2-(2-phenylacetamido)propanamide by HPLC analysis.
Conditions: not given
Format: physicochemical.
On to `C[C@H](NC(=O)OCc1ccccc1)C(=O)Nc1ccc(C2S/C(=N\c3cccc(F)c3)N(Cc3ccco3)C2=O)cc1` (stereo partly drawn), for which the Stability entry is recorded as “Unstable”.
In the case of `C[C@H](NC(=O)Cc1ccccc1)C(=O)Nc1ccc(C2S/C(=N\c3cccc(F)c3)N(Cc3ccco3)C2=O)cc1` (stereo partly drawn), the Stability result is reported as “Unstable”.
